According to ChEMBL document CHEMBL4004866, “6-Benzylidene-2-[4-(pyridin-3-ylcarboxy)benzylidene]cyclohexanones: A novel cluster of tumour-selective cytotoxins” (Bioorg Med Chem Lett, 2017):
Active and inactive are the calls of the source. No cut-off for these calls is given here.

How the values were obtained:
[1] = test system: CCRF-CEM; assay: Cytotoxicity against human CEM cells assessed as growth inhibition after 72 hrs by coulter counter method; type: functional, cell-based
[2] = test system: L1210; assay: Cytotoxicity against mouse L1210 cells assessed as growth inhibition after 48 hrs by coulter counter method; type: functional, cell-based; conditions: L1210, 48 h
[3] = Cytotoxicity against human Molt4/C8 cells assessed as growth inhibition after 72 hrs by coulter counter method; type: functional, cell-based; conditions: Molt4/C8, 72 h
[4] = test system: Mus musculus; assay: Toxicity in mouse assessed as mortality at 30 to 300 mg/kg, ip after 0.5 to 4 hrs; type: organism-based; conditions: in vivo
How it was run: (§1)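 Mice were given compound intraperitoneally at 30, 100 and 300 mg/kg. Animals were checked for survival and neurological deficit at 0.5 and 4 h after dosing.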

[5] = Cytotoxicity against human HPC after 48 hrs by MTT assay; type: cell-based; conditions: HPC cells
How it was run: (§2)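 Nonmalignant human cells were exposed to compounds for 48 h at 37 °C. CC50 was taken as the concentration cytotoxic to 50% of cells.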

[6] = Cytotoxicity against HGF after 48 hrs by MTT assay; type: cell-based; conditions: human, HGF cells; how it was run: as §2
[7] = test system: HL-60; assay: Cytotoxicity against human HL60 cells after 48 hrs by MTT assay; type: functional; conditions: HL-60, 48 h
[8] = test system: HSC-4; assay: Cytotoxicity against human HSC4 cells after 48 hrs by MTT assay; type: functional; conditions: HSC-4, 48 h
[9] = Cytotoxicity against HPLF after 48 hrs by MTT assay; type: cell-based; conditions: human, HPLF cells; how it was run: as §2
[10] = test system: Rattus norvegicus; assay: Toxicity in rat assessed as overt toxicity at 30 mg/kg, po after 0.25 to 4 hrs; type: organism-based; conditions: in vivo
How it was run: (§3)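 Rats received a single oral dose and were examined for overt toxicity at 0.25, 0.5, 1, 2 and 4 h.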

[11] = Selectivity index, ratio of CC50 for HGF to CC50 for human HSC3 cells; conditions: pooled result: one value given for 3 cell lines, strains, targets or settings
[12] = Selectivity index, ratio of CC50 for human HPC to CC50 for human HSC4 cells
[13] = test system: HSC-3; assay: Cytotoxicity against human HSC3 cells after 48 hrs by MTT assay; type: functional; conditions: HSC-3, 48 h
[14] = Selectivity index, ratio of CC50 for HGF to CC50 for human HSC4 cells
[15] = Selectivity index, ratio of CC50 for HGF to CC50 for human HSC2 cells; conditions: pooled result: one value given for 3 cell lines, strains, targets or settings
[16] = Selectivity index, ratio of CC50 for HGF to CC50 for human HL60 cells; conditions: pooled result: one value given for 3 cell lines, strains, targets or settings
[17] = test system: HSC-2; assay: Cytotoxicity against human HSC2 cells after 48 hrs by MTT assay; type: functional; conditions: HSC-2, 48 h
[18] = Selectivity index, ratio of CC50 for HPLF to CC50 for human HSC4 cells
[19] = test system: HSC-2; assay: Cell cycle arrest in human HSC2 cells assessed as accumulation at G2/M phase at 7 uM after 24 hrs by propidium iodide staining-based method (reference value: 11%); type: functional
[20] = test system: Mus musculus; assay: Neurotoxicity in mouse at 300 mg/kg, ip after 0.5 hrs; type: toxicity, organism-based; conditions: in vivo
How it was run: (§4)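 Mice received intraperitoneal doses of 30, 100 and 300 mg/kg. Animals were scored for survival and neurological deficit at 0.5 and 4 h after dosing.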

[21] = test system: Rattus norvegicus; assay: Toxicity in rat assessed as overt toxicity at 50 mg/kg, po after 0.25 to 4 hrs; type: organism-based; conditions: in vivo; how it was run: as §3
[22] = test system: Mus musculus; assay: Neurotoxicity in mouse at 300 mg/kg, ip after 4 hrs; type: toxicity, organism-based; conditions: in vivo; how it was run: as §4
[23] = test system: HSC-2; assay: Cell cycle arrest in human HSC2 cells assessed as accumulation at S phase at 7 uM after 24 hrs by propidium iodide staining-based method (reference value: 13%); type: functional
[24] = Chemical stability in pH 7.4 buffer/dimethylsulfoxide after 48 hrs by 1H NMR method; type: physicochemical; conditions: pH 7.4, 48 h
How it was run: (§5)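 Compound solutions were incubated for 48 h at 37 °C, the same time and temperature as the in vitro assays, and checked for hydrolysis to the corresponding phenol.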

[25] = test system: HSC-2; assay: Induction of apoptosis in human HSC2 cells assessed as PARP1 cleavage at 7 uM after 24 hrs by chemiluminescence method; type: functional, cell-based
[26] = test system: Serum; assay: Drug metabolism in rat serum/dimethylsulfoxide assessed as 6-benzylidene-2-(4-hydroxybenzylidene)cyclohexanone formation after 48 hrs by 1H NMR method; type: ADME, cell-free; how it was run: as §5
[27] = test system: HSC-3; assay: Induction of apoptosis in human HSC3 cells assessed as PARP1 cleavage at 7 uM after 24 hrs by chemiluminescence method; type: functional, cell-based
[28] = Chemical stability in deuterium oxide/deuterated dimethylsulfoxide after 48 hrs by 1H NMR method; type: physicochemical; how it was run: as §5
[29] = test system: HSC-2; assay: Cell cycle arrest in human HSC2 cells assessed as accumulation at G0/G1 phase at 7 uM after 24 hrs by propidium iodide staining-based method (reference value: 73%); type: functional
[30] = Toxicity in ip dosed mouse; type: organism-based; conditions: in vivo; how it was run: as §1

## Cc1ccc(/C=C2\CCC/C(=C\c3ccc(O)cc3)C2=O)cc1
[1]
  IC50: 4.31 µM
[2]
  IC50: 7.41 µM
[3]
  IC50: 5.22 µM

## Cc1ccc(/C=C2\CCC/C(=C\c3ccc(OC(=O)c4ccccc4)cc3)C2=O)cc1
[1]
  IC50: 10.6 µM
[2]
  IC50: 37.9 µM
[3]
  IC50: 5.7 µM
[4]
  Activity: Non-Toxic

## Cc1ccc(/C=C2\CCC/C(=C\c3ccc(OC(=O)c4cccnc4)cc3)C2=O)cc1
[5]
  CC50 at 48 h: > 200 µM
[6]
  CC50 at 48 h: 184 µM
[1]
  IC50: 9.49 µM
[2]
  IC50: 12.8 µM
[3]
  IC50: 2.88 µM
[7]
  CC50: 1.9 µM
[8]
  CC50: 94.3 µM
[9]
  CC50 at 48 h: 163 µM
[10]
  Activity: Non-Toxic
[4]
  Activity: Non-Toxic
[11]
  Selectivity Index: >1.86
[12]
  Selectivity Index: >1.93
[13]
  CC50: 98 µM
[14]
  Selectivity Index: >1.93
[15]
  Selectivity Index: >2.02
[16]
  Selectivity Index: >95.8
[17]
  CC50: 90.3 µM
[18]
  Selectivity Index: >1.93

## O=C1/C(=C/c2ccccc2)CCC/C1=C\c1ccc(OC(=O)c2cccnc2)cc1
[5]
  CC50 at 48 h: 142 µM
[6]
  CC50 at 48 h: 116 µM
[1]
  IC50: 7.3 µM
[19]
  Activity: 1.5%
[2]
  IC50: 8.71 µM
[20]
  Activity: Toxic
[3]
  IC50: 1.62 µM
[7]
  CC50: 1.5 µM
[8]
  CC50: 15.9 µM
[9]
  CC50 at 48 h: 60 µM
[4]
  Activity: Non-Toxic
[11]
  Selectivity Index: 5.99
[12]
  Selectivity Index: 6.67
[21]
  Activity: Non-Toxic
[13]
  CC50: 17.7 µM
[14]
  Selectivity Index: 6.67
[22]
  Activity: Non-Toxic
[23]
  Activity: 9.7%
[24]
  Stability: Stable
[25]
  Activity: Active
[15]
  Selectivity Index: 8.48
[16]
  Selectivity Index: 70.7
[26]
  Drug metabolism: Metabolite_Notdetected
[17]
  CC50: 12.5 µM
[27]
  Activity: inactive
[28]
  Stability: Stable
[18]
  Selectivity Index: 6.67
[29]
  Activity: 86%

## COc1ccc(/C=C2\CCC/C(=C\c3ccc(O)cc3)C2=O)cc1
[1]
  IC50: 5.68 µM
[2]
  IC50: 6.85 µM
[3]
  IC50: 4.18 µM

## O=C1/C(=C/c2ccc(OC(=O)c3cccnc3)cc2)CCC/C1=C\c1ccc([N+](=O)[O-])cc1
[5]
  CC50 at 48 h: > 200 µM
[6]
  CC50 at 48 h: > 200 µM
[1]
  IC50: 48.1 µM
[2]
  IC50: 61.1 µM
[3]
  IC50: 38.1 µM
[7]
  CC50: > 200 µM
[8]
  CC50: > 200 µM
[9]
  CC50 at 48 h: > 200 µM
[4]
  Activity: Non-Toxic
[11]
  Selectivity Index: 1
[12]
  Selectivity Index: 1
[13]
  CC50: > 200 µM
[14]
  Selectivity Index: 1
[15]
  Selectivity Index: >1.79
[16]
  Selectivity Index: 1
[17]
  CC50: 112 µM
[18]
  Selectivity Index: 1

## O=C1/C(=C/c2ccc(O)cc2)CCC/C1=C\c1ccc(Cl)cc1
[1]
  IC50: 2.69 µM
[2]
  IC50: 6.44 µM
[3]
  IC50: 4.9 µM

## O=C1/C(=C/c2ccccc2)CCC/C1=C\c1ccc(O)cc1
[1]
  IC50: 5.82 µM
[2]
  IC50: 7.32 µM
[3]
  IC50: 5.17 µM

## O=C1/C(=C/c2ccc(O)cc2)CCC/C1=C\c1ccc(O)cc1
[1]
  IC50: 6.84 µM
[2]
  IC50: 13.5 µM
[3]
  IC50: 5.52 µM

## O=C1/C(=C/c2ccc(OC(=O)c3cccnc3)cc2)CCC/C1=C\c1ccc(OC(=O)c2cccnc2)cc1
[1]
  IC50: 169 µM
[2]
  IC50: 213 µM
[3]
  IC50: 22.6 µM
[4]
  Activity: Non-Toxic

## O=C(O)c1cccnc1 [NIACIN]
[5]
  CC50 at 48 h: > 200 µM
[6]
  CC50 at 48 h: > 200 µM
[1]
  IC50: > 500 µM
[2]
  IC50: > 500 µM
[3]
  IC50: > 500 µM
[7]
  CC50: > 200 µM
[8]
  CC50: > 200 µM
[9]
  CC50 at 48 h: > 200 µM
[11]
  Selectivity Index: 1
[12]
  Selectivity Index: 1
[13]
  CC50: > 200 µM
[14]
  Selectivity Index: 1
[15]
  Selectivity Index: 1
[16]
  Selectivity Index: 1
[17]
  CC50: > 200 µM
[18]
  Selectivity Index: 1

## COc1ccc(/C=C2\CCC/C(=C\c3ccc(OC(=O)c4cccnc4)cc3)C2=O)cc1
[5]
  CC50 at 48 h: > 200 µM
[6]
  CC50 at 48 h: > 200 µM
[1]
  IC50: 9.85 µM
[2]
  IC50: 7.63 µM
[3]
  IC50: 1.19 µM
[7]
  CC50: 2.3 µM
[8]
  CC50: 22.7 µM
[9]
  CC50 at 48 h: > 200 µM
[4]
  Activity: Non-Toxic
[11]
  Selectivity Index: >12.5
[12]
  Selectivity Index: >8.81
[13]
  CC50: 16 µM
[14]
  Selectivity Index: >8.81
[15]
  Selectivity Index: >6.6
[16]
  Selectivity Index: >87
[17]
  CC50: 30.3 µM
[18]
  Selectivity Index: >8.81

## N[C@@H](Cc1ccc(N(CCCl)CCCl)cc1)C(=O)O [MELPHALAN]
[5]
  CC50 at 48 h: 37 µM
[6]
  CC50 at 48 h: 73 µM
[7]
  CC50: 0.89 µM
[8]
  CC50: 46 µM
[9]
  CC50 at 48 h: 92 µM
[11]
  Selectivity Index: 1.46
[12]
  Selectivity Index: 1.46
[13]
  CC50: 46 µM
[14]
  Selectivity Index: 1.46
[30]
  LD50: 21.7 mg/kg
[15]
  Selectivity Index: 5.61
[16]
  Selectivity Index: 75.6
[17]
  CC50: 12 µM
[18]
  Selectivity Index: 1.46

## O=C1/C(=C/c2ccccc2)CCC/C1=C\c1ccc(OC(=O)c2ccccc2)cc1
[1]
  IC50: 40.4 µM
[2]
  IC50: 46.7 µM
[3]
  IC50: 10.4 µM
[4]
  Activity: Non-Toxic

## O=C1/C(=C/c2ccc(Cl)cc2)CCC/C1=C\c1ccc(OC(=O)c2cccnc2)cc1
[5]
  CC50 at 48 h: 179 µM
[6]
  CC50 at 48 h: 190 µM
[1]
  IC50: 17.4 µM
[2]
  IC50: 29.6 µM
[3]
  IC50: 7.89 µM
[7]
  CC50: 10.5 µM
[8]
  CC50: 37.3 µM
[9]
  CC50 at 48 h: 154 µM
[4]
  Activity: Non-Toxic
[11]
  Selectivity Index: 5.16
[12]
  Selectivity Index: 4.67
[13]
  CC50: 33.7 µM
[14]
  Selectivity Index: 4.67
[15]
  Selectivity Index: 5.71
[16]
  Selectivity Index: 16.6
[17]
  CC50: 30.5 µM
[18]
  Selectivity Index: 4.67
